# Several values for one entry are separate records, joined by “and”; a condition that tells them apart may be missing. Equal values may be shown once.
# Tests used:
# Mus musculus [1] = test: Percentage change in plasma glucose after 4 days of treatment in db/db mouse at 1 mg/kg (po) in a postprandial assay; type: functional
# How it was run: (§1)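 Male db/db (C57BL/KsJ) mice; postprandial assay after 4 days of oral dosing. Result is % change in plasma glucose relative to the vehicle-treated group. Values are mean ± SE with 4–6 mice per group; p < 0.05 flagged.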
# Mus musculus [2] = test: Percentage change in plasma glucose after 4 days of treatment in db/db mouse at 100 mg/kg (po) in a postprandial assay; type: functional; how it was run: as §1
# Mus musculus [3] = test: Percentage change in plasma glucose after 4 days of treatment in db/db mouse at 20 mg/kg (po) in a postprandial assay; type: functional; how it was run: as §1
# Mus musculus [4] = test: Percentage change in plasma glucose after 4 days of treatment in db/db mouse at 5 mg/kg (po) in a postprandial assay
# Mus musculus [5] = test: Percentage change in plasma glucose after 4 days of treatment in db/db mouse at 5 mg/kg (po) in a postprandial assay; type: functional; how it was run: as §1
# Mus musculus [6] = test: Plasma glucose after treatment in obese ob/ob mice at 5 mg/kg (po); type: functional
# How it was run: (§2)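 Female obese ob/ob (C57BL/6J) mice, 3-5 months old, fed ad libitum. Oral gavage once daily for 10 days, vehicle 0.2 mL 2% Tween 80/saline (w/v). Decapitated 4 h after the last dose; blood assayed for glucose. Mean ± SEM; p < 0.05 versus vehicle.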
# Rattus norvegicus [7] = test: Amount of food consumed by the rat at a dose of 10 mg/kg; type: functional
# How it was run: (§3)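 Male Sprague-Dawley rats (nondiabetic), dosed daily by mouth for 11 days. Urine collected over 24 h and assayed for glucose; urine volume, water intake and food intake also measured. Values are mean ± SE, n = 6 per group.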
# Rattus norvegicus [8] = test: Change in urinary glucose excretion of nondiabetic rats at the dose of 25 mg/kg; type: functional, Urine
# Rattus norvegicus [9] = test: Plasma glucose levels of nondiabetic rats after 1 hour of drug administration (25 mg/Kg, po); type: functional
# How it was run: (§4)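 Single oral dose to male Sprague-Dawley nondiabetic rats. Tail-tip blood sampled before dosing and at 1, 2 and 4 h after dosing for plasma glucose. Mean ± SE, n = 5 per group; compared with the respective vehicle group.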
# Rattus norvegicus [10] = test: Change in plasma glucose levels of streptozocin-diabetic rats wtih type I diabetes at dose of 25 mg/kg, po; type: functional
# How it was run: (§5)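 Male Sprague-Dawley rats made diabetic with streptozocin (100 mg/kg, ip). Drug or vehicle given orally once daily for 3 weeks. Tail-tip blood taken 90 min after the last dose and assayed for plasma glucose. Mean ± SE, n = 9-12 per group.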
# Rattus norvegicus [11] = test: Plasma glucose levels of nondiabetic rats after 0 hour of drug administration (25 mg/Kg, po); type: functional; how it was run: as §4
# Rattus norvegicus [12] = test: Plasma glucose levels of nondiabetic rats after 4 hour of drug administration (25 mg/Kg, po); type: functional; how it was run: as §4
# Rattus norvegicus [13] = test: Plasma glucose levels of nondiabetic rats after 2 hour of drug administration (25 mg/Kg, po); type: functional; how it was run: as §4
# Rattus norvegicus [14] = test: Amount of food consumed by the rat at a dose of 5 mg/kg; type: functional; how it was run: as §3
# Mus musculus [15] = test: Plasma glucose after treatment in obese ob/ob mice at 20 mg/kg (po); type: functional; how it was run: as §2
# Rattus norvegicus [16] = test: Volume of urine collected after treatment in nondiabetic rats at the dose of 5 mg/kg; type: functional; how it was run: as §3
# Rattus norvegicus [17] = test: Volume of urine collected after treatment in nondiabetic rats at the dose of 25 mg/kg; type: functional; how it was run: as §3
# Rattus norvegicus [18] = test: Amount of food consumed by the rat at a dose of 25 mg/kg; type: functional; how it was run: as §3
# Rattus norvegicus [19] = test: Volume of water consumed by the rat at a dose of 10 mg/kg; type: functional; how it was run: as §3
# Rattus norvegicus [20] = test: Volume of water consumed by the rat at a dose of 25 mg/kg; type: functional; how it was run: as §3
# Rattus norvegicus [21] = test: Volume of water consumed by the rat at a dose of 5 mg/kg; type: functional; how it was run: as §3
# Rattus norvegicus [22] = test: Volume of urine collected after treatment in nondiabetic rats at the dose of 10 mg/kg; type: functional; how it was run: as §3
# Rattus norvegicus [23] = test: Change in plasma glucose levels of streptozocin-diabetic rats wtih type I diabetes at dose of 5 mg/kg, po; type: functional; how it was run: as §5
# Mus musculus [24] = test: Percentage change in plasma glucose after 4 days of treatment in db/db mouse at 1 mg/kg (po) in a postprandial assay
# Mus musculus [25] = test: Plasma glucose after treatment in obese ob/ob mice at 200 mg/kg (po); type: functional; how it was run: as §2
# Mus musculus [26] = test: Plasma glucose after treatment in obese ob/ob mice at 50 mg/kg (po); type: functional; how it was run: as §2
# [27] = dose 5 mg/kg, in the assay text read “5 mg/kg” for “100 mg/kg”
structure (smiles),measurement,setting,value
O=S1NC(Cc2ccc3ccccc3c2Cl)=NO1 (centres undefined),Change,Mus musculus [1],<-15%
same,Change,Mus musculus [2]; [27],-27%
Cc1cccc2cc(CC3=NOS(=O)N3)ccc12 (centres undefined),Change,Mus musculus [1],<-15%
same,Change,Mus musculus [2]; [27],-37%
COc1ccc2cc(CC3=NOS(=O)N3)ccc2c1 (centres undefined),Change,Mus musculus [3],<-15%
O=S1NC(Cc2ccc3ccccc3c2F)=NO1 (centres undefined),Change,Mus musculus [1],<-15%
same,Change,Mus musculus [2]; [27],-39%
O=S1NC(Cc2ccc3cc(F)ccc3c2Cl)=NO1 (centres undefined),Change,Mus musculus [4],<-15%
Cc1cc2ccccc2cc1CC1=NOS(=O)N1 (centres undefined),Change,Mus musculus [2]; dose 100 mg/kg,-36% and -20%
O=S1NC(Cc2ccc3ccc(Cl)cc3c2)=NO1 (centres undefined),Change,Mus musculus [5],<-15%
O=S1NC(Cc2ccc3c(C(F)(F)F)cccc3c2)=NO1 (centres undefined),Change,Mus musculus [1],<-15%
same,Change,Mus musculus [2]; [27],-30%
CC(C1=NOS(=O)N1)c1ccc2ccccc2c1 (centres undefined),Change,Mus musculus [3],-49%
O=S1NC(Cc2ccc3c(Br)cccc3c2)=NO1 (centres undefined),Change,Mus musculus [2]; dose 100 mg/kg,-47% and -35%
O=S1NC(Cc2ccc3ccccc3c2)=NO1 (centres undefined),Change,Mus musculus [5],<-15%
same,Change,Mus musculus [3],-37%
O=S1NC(CCc2ccc3ccccc3c2)=NO1 (centres undefined),Change,Mus musculus [3],-38%
O=S1NC(Cc2ccc3ccccc3c2Br)=NO1 (centres undefined),Change,Mus musculus [2]; dose 100 mg/kg,-40% and -21%
O=S1NC(CSc2ccc3ccccc3c2)=NO1 (centres undefined),Change,Mus musculus [3],-40%
O=S1NC(Cc2ccc3c(Cl)cccc3c2)=NO1 (centres undefined),Glucose level,Mus musculus [6],223 mg/dL
same,Consumption,Rattus norvegicus [7],25 g/day
same,Glucose level,Rattus norvegicus [8],5.7 g dl-1 and 2.1 g day-1
same,Glucose level,Rattus norvegicus [9],120 mg/dL
same,Glucose level,Rattus norvegicus [10],255 mg/dL
same,Glucose level,Rattus norvegicus [11],111 mg/dL
same,Glucose level,Rattus norvegicus [12],118 mg/dL
same,Glucose level,Rattus norvegicus [13],122 mg/dL
same,Consumption,Rattus norvegicus [14],25 g/day
same,Glucose level,Mus musculus [15],199 mg/dL
same,urine volume,Rattus norvegicus [16],29 mL/day
same,urine volume,Rattus norvegicus [17],37 mL/day
same,Consumption,Rattus norvegicus [18],25 g/day
same,Consumption,Rattus norvegicus [19],45 mL/day
same,Consumption,Rattus norvegicus [20],59 mL/day
same,Consumption,Rattus norvegicus [21],49 mL/day
same,urine volume,Rattus norvegicus [22],23 mL/day
same,Glucose level,Rattus norvegicus [23],329 mg/dL
same,Change,Mus musculus [2]; dose 100 mg/kg,-44% and -21%
O=S1NC(Cc2ccc3cc(F)ccc3c2Br)=NO1 (centres undefined),Change,Mus musculus [5],-16%
O=S1NC(c2ccc3ccccc3c2)=NO1 (centres undefined),Change,Mus musculus [3],<-15%
CC(C)(C1=NOS(=O)N1)c1ccc2ccccc2c1 (centres undefined),Change,Mus musculus [3],<-15%
O=S1NC(C(Cc2ccccc2)c2ccc3ccccc3c2)=NO1 (centres undefined),Change,Mus musculus [3],<-15%
COc1c(CC2=NOS(=O)N2)cc(Cl)c2ccccc12 (centres undefined),Change,Mus musculus [1],-17%
same,Change,Mus musculus [5],-31%
Cc1ccc2ccc(CC3=NOS(=O)N3)cc2c1 (centres undefined),Change,Mus musculus [3],-36%
O=S1NC(CCCc2ccc3ccccc3c2)=NO1 (centres undefined),Change,Mus musculus [3],<-15%
O=S1NC(Cc2ccc3cccc(Br)c3c2)=NO1 (centres undefined),Change,Mus musculus [2]; dose 100 mg/kg,-59% and -48%
C=Cc1cccc2cc(CC3=NOS(=O)N3)ccc12 (centres undefined),Change,Mus musculus [5],-17%
COc1c(CC2=NOS(=O)N2)ccc2ccccc12 (centres undefined),Change,Mus musculus [1],<-15%
same,Change,Mus musculus [5],-43%
COc1ccc(Cl)cc1C(=O)NCCc1ccc(S(=O)(=O)NC(=O)NC2CCCCC2)cc1 [GLYBURIDE],Glucose level,Mus musculus [6],297 mg/dL
same,Glucose level,Rattus norvegicus [9],71 mg/dL
same,Glucose level,Rattus norvegicus [11],110 mg/dL
same,Glucose level,Rattus norvegicus [12],55 mg/dL
same,Glucose level,Rattus norvegicus [13],51 mg/dL
same,Glucose level,Mus musculus [15],311 mg/dL
COc1cc2ccccc2cc1CC1=NOS(=O)N1 (centres undefined),Change,Mus musculus [24],-16%
Cc1cc2ccccc2c(Br)c1CC1=NOS(=O)N1 (centres undefined),Change,Mus musculus [1],<-15%
same,Change,Mus musculus [5],-34%
CSc1ccc(Br)c2ccc(CC3=NOS(=O)N3)cc12 (centres undefined),Change,Mus musculus [1],<-15%
same,Change,Mus musculus [5],-19%
O=S1NC(CCCCc2ccc3ccccc3c2)=NO1 (centres undefined),Change,Mus musculus [2]; dose 100 mg/kg,-28%
COC(CC1=NOS(=O)N1)c1ccc2ccccc2c1 (centres undefined),Change,Mus musculus [3],<-15%
O=S1NC(Cc2cc3ccccc3cc2C(F)(F)F)=NO1 (centres undefined),Change,Mus musculus [1],<-15%
same,Change,Mus musculus [2]; [27],-30%
N#Cc1cccc2ccc(CC3=NOS(=O)N3)cc12 (centres undefined),Change,Mus musculus [1],<-15%
same,Change,Mus musculus [5],<-15%
O=S1NC(Cc2cc3ccccc3cc2Cl)=NO1 (centres undefined),Change,Mus musculus [1],<-15%
same,Change,Mus musculus [2]; [27],-44%
CCc1cccc2cc(CC3=NOS(=O)N3)ccc12 (centres undefined),Change,Mus musculus [1],<-15%
same,Change,Mus musculus [2]; [27],-23%
O=S1NC(Cc2ccc3ccc(Br)cc3c2)=NO1 (centres undefined),Change,Mus musculus [5],<-15%
Cc1cc2ccccc2c(C)c1CC1=NOS(=O)N1 (centres undefined),Change,Mus musculus [1],<-15%
same,Change,Mus musculus [5],-45%
CC(CC1=NOS(=O)N1)c1ccc2ccccc2c1 (centres undefined),Change,Mus musculus [3],-27%
O=S1NC(Cc2cc3ccccc3cc2Br)=NO1 (centres undefined),Change,Mus musculus [1],<-15%
same,Change,Mus musculus [5],-28%
O=S1NC(Cc2ccc3cc(Br)ccc3c2)=NO1 (centres undefined),Change,Mus musculus [1],<-15%
same,Change,Mus musculus [5],-25%
CN(C)C(=N)NC(=N)N [METFORMIN],Glucose level,Mus musculus [25],208 mg/dL
same,Glucose level,Mus musculus [26],253 mg/dL
O=S1NC(Cc2ccc3cccc(Cl)c3c2)=NO1 (centres undefined),Change,Mus musculus [1],<-15%
same,Change,Mus musculus [2]; [27],-55%
O=S1NC(COc2ccc3ccccc3c2)=NO1 (centres undefined),Change,Mus musculus [3],<-15%
COc1ccc2ccc(CC3=NOS(=O)N3)cc2c1 (centres undefined),Change,Mus musculus [5],-19%
COc1ccc(Br)c2cc(CC3=NOS(=O)N3)ccc12 (centres undefined),Change,Mus musculus [1],<-15%
COc1cccc2cc(CC3=NOS(=O)N3)ccc12 (centres undefined),Change,Mus musculus [24],<-15%
same,Change,Mus musculus [4],<-15%
Cc1ccc2ccc(CC3=NOS(=O)N3)cc2c1Br (centres undefined),Change,Mus musculus [5],-21%
CCc1c(CC2=NOS(=O)N2)ccc2ccccc12 (centres undefined),Change,Mus musculus [1],<-15%
same,Change,"Mus musculus [2]; dose 5 mg/kg, in the assay text read “at 5 mg/kg” for “at 100 mg/kg”",-24%
C#Cc1cccc2cc(CC3=NOS(=O)N3)ccc12 (centres undefined),Change,Mus musculus [1],-19%
same,Change,Mus musculus [2]; [27],-45%
Cc1c(CC2=NOS(=O)N2)ccc2ccccc12 (centres undefined),Change,Mus musculus [2]; dose 100 mg/kg,-36% and -20%
CSc1cccc2cc(CC3=NOS(=O)N3)ccc12 (centres undefined),Change,Mus musculus [5],<-15%
CC1(COc2ccc(CC3SC(=O)NC3=O)cc2)CCCCC1 (centres undefined) [CIGLITAZONE],Glucose level,Mus musculus [15],189 mg/dL
O=S1NC(/C=C/c2ccc3ccccc3c2)=NO1 (centres undefined),Change,Mus musculus [3],<-15%
O=S1NC(Cc2cc(Br)c3ccccc3c2)=NO1 (centres undefined),Change,Mus musculus [1],<-15%
same,Change,Mus musculus [5],-21%
